Assay results as given in ChEMBL document CHEMBL1124308, “Renin inhibitors. Dipeptide analogues of angiotensinogen utilizing a structurally modified phenylalanine residue to impart proteolytic stability” (J Med Chem, 1988).

Columns and labels:
Pepsin A (Sus scrofa) = Pepsin A (Sus scrofa) (UniProt P00791); test: Inhibition of porcine pepsin enzyme at 1*10e-5; conditions: concentration not given here
Renin [1] = molecular target: T1, Renin (Homo sapiens, UniProt P00797); test: Inhibition of purified human renin (pH 6.0)
T1 sequence (P00797 whole entry): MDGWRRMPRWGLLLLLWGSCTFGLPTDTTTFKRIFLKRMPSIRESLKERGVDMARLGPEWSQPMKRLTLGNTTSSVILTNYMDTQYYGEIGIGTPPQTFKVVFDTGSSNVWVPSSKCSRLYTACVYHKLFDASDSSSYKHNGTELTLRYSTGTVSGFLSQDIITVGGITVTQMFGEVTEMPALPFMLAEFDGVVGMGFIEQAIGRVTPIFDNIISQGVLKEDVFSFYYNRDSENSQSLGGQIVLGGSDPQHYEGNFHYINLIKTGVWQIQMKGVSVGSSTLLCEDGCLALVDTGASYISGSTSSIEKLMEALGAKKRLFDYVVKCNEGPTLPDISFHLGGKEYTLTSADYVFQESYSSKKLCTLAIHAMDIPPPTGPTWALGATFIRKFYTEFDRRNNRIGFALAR

[2] = (§1) Ratio of IC50 value for human plasma renin(pH 7.4) and purified human renin(pH 6.0); format: functional
Renin [3] = molecular target: T1, Renin; test: Inhibition of human plasma renin (pH 7.4); format: cell-free
Procedure, shortened: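 Plasma renin assay at pH 7.4, adapted from an earlier method: 0.10 M HEPES buffer in place of maleate, incubation lengthened to 2.5 h, and angiotensin I measured by radioimmunoassay on the whole incubation sample. IC50 reported in nM.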

chymotrypsin = test: The compound was tested […] for chymotrypsin susceptibility (degradation); format: ADME
Cathepsin D (Bos taurus) = molecular target: T2, Cathepsin D (Bos taurus) (UniProt P80209); test: Inhibition of bovine cathepsin D at 1*10e-5; conditions: concentration not given here
T2 sequence (whole entry): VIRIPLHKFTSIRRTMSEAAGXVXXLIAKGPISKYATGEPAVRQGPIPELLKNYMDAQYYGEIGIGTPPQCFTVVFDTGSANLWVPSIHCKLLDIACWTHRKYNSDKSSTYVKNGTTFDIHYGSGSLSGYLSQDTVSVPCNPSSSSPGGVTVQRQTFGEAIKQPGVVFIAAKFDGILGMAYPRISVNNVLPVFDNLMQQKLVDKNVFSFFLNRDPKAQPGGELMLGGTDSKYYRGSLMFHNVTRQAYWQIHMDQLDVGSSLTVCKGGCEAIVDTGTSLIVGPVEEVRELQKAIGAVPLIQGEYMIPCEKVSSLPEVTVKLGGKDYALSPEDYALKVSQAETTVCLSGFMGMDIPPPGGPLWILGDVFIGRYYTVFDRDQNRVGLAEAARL

[4] = as §1

Sequence of Pepsin A (Sus scrofa) (P00791 60-385 limits assumed): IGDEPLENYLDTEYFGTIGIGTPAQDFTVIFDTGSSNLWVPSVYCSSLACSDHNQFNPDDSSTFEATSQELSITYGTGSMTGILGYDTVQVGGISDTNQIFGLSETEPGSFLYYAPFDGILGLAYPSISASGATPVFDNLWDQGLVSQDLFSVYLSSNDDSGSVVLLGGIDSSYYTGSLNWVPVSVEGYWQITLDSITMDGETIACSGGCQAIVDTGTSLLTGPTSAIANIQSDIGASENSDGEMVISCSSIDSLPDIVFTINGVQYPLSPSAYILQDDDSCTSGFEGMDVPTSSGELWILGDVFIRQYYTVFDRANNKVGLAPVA

Row | SMILES | inhibition (Pepsin A (Sus scrofa)) [%] | IC50 (Renin [1]) [nM] | IC50 (Renin [3]) [nM] | half-life (chymotrypsin) [min] | inhibition (Cathepsin D (Bos taurus)) [%] | Ratio [4] | Ratio [2]
1 | CC(C)C[C@H](O)[C@H](O)[C@H](CC1CCCCC1)NC(=O)[C@H](Cc1c[nH]cn1)NC(=O)[C@H](Cc1ccccc1)NC(=O)N1CCC(O)CC1 | 4 | 0.42 | 0.68 | 3.3 | 2 | – | 1.6
2 | CC(C)C[C@H](O)[C@H](O)[C@H](CC1CCCCC1)NC(=O)[C@H](Cc1c[nH]cn1)NC(=O)[C@H](Cc1ccccc1)NC(=O)N(C)C | 11 | 0.5 | 3.3 | 17.5 | 3 | – | 6.6
3 | CC(C)C[C@H](O)[C@H](O)[C@H](CC1CCCCC1)NC(=O)[C@H](Cc1c[nH]cn1)NC(=O)/C(=C/c1ccccc1)CC(=O)N1CCOCC1 | 8 | 0.79 | 2.1 | 1260 | 0 | – | 2.7
4 | COc1ccc(C[C@H](NC(=O)N2CCOCC2)C(=O)N[C@@H](Cc2cnc[nH]2)C(=O)N[C@@H](CC2CCCCC2)[C@@H](O)[C@@H](O)CC(C)C)cc1 | – | 0.76 | 2.4 | 727 | – | – | –
5 | CC(C)C[C@H](O)[C@H](O)[C@H](CC1CCCCC1)NC(=O)[C@H](Cc1c[nH]cn1)NC(=O)/C(=C/c1ccccc1)NC(=O)N1CCOCC1 | 0 | 0.58 | 5.3 | – | 0 | – | 9.1
6 | CC(C)C[C@H](O)[C@H](O)[C@H](CC1CCCCC1)NC(=O)[C@H](Cc1cnc[nH]1)NC(=O)[C@H](Cc1ccccc1)NC(=O)N(C)CCO | – | 0.55 | 0.98 | 34.3 | – | – | –
7 | CC(C)C[C@H](O)[C@H](O)[C@H](CC1CCCCC1)NC(=O)[C@H](Cc1c[nH]cn1)NC(=O)[C@@H](CC(=O)N1CCOCC1)Cc1ccccc1 | 0 | 0.29 | 1.3 | 227 | 0 | 4.5 | –
8 | CC(C)C[C@H](O)[C@H](O)[C@H](CC1CCCCC1)NC(=O)[C@H](Cc1cnc[nH]1)NC(=O)[C@H](Cc1ccccc1)NC(=O)N1CCOCC1 | – | 0.35 | 0.89 | 2.2 | – | – | –
9 | CC(C)C[C@H](O)[C@H](O)[C@H](CC1CCCCC1)NC(=O)[C@H](Cc1c[nH]cn1)N(C)C(=O)[C@H](Cc1ccccc1)NC(=O)N1CCOCC1 | 0 | 0.94 | 2.5 | – | 0 | – | 2.7
10 | CC(C)C[C@H](O)[C@H](O)[C@H](CC1CCCCC1)NC(=O)[C@H](Cc1c[nH]cn1)NC(=O)[C@H](CCc1ccccc1)NC(=O)N1CCOCC1 | 6 | 0.3 | 2 | 9.6 | 0 | – | 6.7
11 | CC(C)C[C@H](O)[C@H](O)[C@H](CC1CCCCC1)NC(=O)[C@H](Cc1c[nH]cn1)NC(=O)[C@H](Cc1ccccc1)NC(=O)N1CCNCC1 | 0 | – | 4.5 | 6.9 | 0 | – | 6.9
12 | CC(C)C[C@H](O)[C@H](O)[C@H](CC1CCCCC1)NC(=O)[C@H](Cc1c[nH]cn1)NC(=O)[C@@H](Cc1ccccc1)NC(=O)N1CCOCC1 | 2 | 14 | 140 | – | 1 | – | 10

Now from value to compound, other results behind:

Row | inhibition (Pepsin A (Sus scrofa)) [%] | IC50 (Renin [1]) [nM] | IC50 (Renin [3]) [nM] | half-life (chymotrypsin) [min] | inhibition (Cathepsin D (Bos taurus)) [%] | Ratio [4] | SMILES | Ratio [2]
13 | 0 | 0.82 | 3 | 233 | 0 | – | CC(C)C[C@H](O)[C@H](O)[C@H](CC1CCCCC1)NC(=O)[C@H](Cc1c[nH]cn1)NC(=O)[C@H](Cc1ccccc1)OC(=O)N1CCOCC1 | 3.7
14 | 3 | – | – | – | 3 | – | CC(C)C[C@H](O)[C@H](O)[C@H](CC1CCCCC1)NC(=O)[C@H](Cc1c[nH]cn1)NC(=O)[C@@H](NC(=O)N1CCOCC1)C(C)(C)c1ccccc1 | 25
15 | 3 | – | – | – | 0 | – | CC(C)C[C@H](O)[C@H](O)[C@H](CC1CCCCC1)NC(=O)[C@H](Cc1c[nH]cn1)NC(=O)[C@H](Cc1ccccc1)NC(=O)N(C)CCO | 1.8
16 | – | 2.6 | 65 | – | – | – | CC(C)C[C@H](O)[C@H](O)[C@H](CC1CCCCC1)NC(=O)[C@H](Cc1cnc[nH]1)NC(=O)[C@@H](NC(=O)N1CCOCC1)C(C)(C)c1ccccc1 | –
17 | 4 | – | – | – | 3 | – | COc1ccc(C[C@H](NC(=O)N2CCOCC2)C(=O)N[C@@H](Cc2c[nH]cn2)C(=O)N[C@@H](CC2CCCCC2)[C@@H](O)[C@@H](O)CC(C)C)cc1 | 3.2
18 | 0 | – | – | – | 0 | 2.5 | CC(C)C[C@H](O)[C@H](O)[C@H](CC1CCCCC1)NC(=O)[C@H](Cc1c[nH]cn1)NC(=O)[C@H](Cc1ccccc1)NC(=O)N1CCOCC1 | –
